Results: ChEMBL document CHEMBL5653631, “A Potent and Selective ULK1 Inhibitor Suppresses Autophagy and Sensitizes Cancer Cells to Nutrient Stress” (iScience, 2018)
Each block holds one compound with its values, some of them ahead of it.

How the values were obtained:
[1] = target: T1, Ephrin type-A receptor 3 (Homo sapiens) (UniProt P29320); assay: Inhibition of human recombinant EphA3 at 500 nM in presence of ATP by radiometric assay relative to control
T1 sequence (whole entry): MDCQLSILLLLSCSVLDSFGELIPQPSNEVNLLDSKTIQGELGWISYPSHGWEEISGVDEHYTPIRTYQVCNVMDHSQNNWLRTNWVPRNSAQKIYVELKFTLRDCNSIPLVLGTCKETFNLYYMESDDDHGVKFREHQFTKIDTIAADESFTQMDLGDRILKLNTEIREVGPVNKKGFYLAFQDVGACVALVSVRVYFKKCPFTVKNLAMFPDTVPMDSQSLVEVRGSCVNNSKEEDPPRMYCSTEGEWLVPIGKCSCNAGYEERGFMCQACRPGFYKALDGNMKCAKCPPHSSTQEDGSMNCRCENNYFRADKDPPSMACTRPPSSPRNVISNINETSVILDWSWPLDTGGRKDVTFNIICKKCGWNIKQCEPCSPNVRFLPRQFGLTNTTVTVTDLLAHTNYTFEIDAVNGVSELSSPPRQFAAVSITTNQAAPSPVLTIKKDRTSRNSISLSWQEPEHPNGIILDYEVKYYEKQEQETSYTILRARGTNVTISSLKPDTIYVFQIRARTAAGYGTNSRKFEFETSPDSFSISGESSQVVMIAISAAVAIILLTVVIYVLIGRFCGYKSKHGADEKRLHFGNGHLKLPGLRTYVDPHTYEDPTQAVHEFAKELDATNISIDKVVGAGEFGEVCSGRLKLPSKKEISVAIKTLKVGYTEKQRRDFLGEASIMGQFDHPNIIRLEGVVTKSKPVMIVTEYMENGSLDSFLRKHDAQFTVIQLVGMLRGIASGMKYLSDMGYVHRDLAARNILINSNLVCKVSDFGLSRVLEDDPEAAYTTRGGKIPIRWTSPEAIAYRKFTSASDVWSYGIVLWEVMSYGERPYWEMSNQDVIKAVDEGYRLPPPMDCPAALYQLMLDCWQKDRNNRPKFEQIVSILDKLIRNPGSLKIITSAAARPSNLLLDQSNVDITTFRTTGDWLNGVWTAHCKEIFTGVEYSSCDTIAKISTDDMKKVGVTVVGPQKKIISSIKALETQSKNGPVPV

[2] = target: Fibroblast growth factor receptor 4 (Homo sapiens) (UniProt P22455); assay: Inhibition of human recombinant FGFR4 at 500 nM in presence of ATP by radiometric assay relative to control
Fibroblast growth factor receptor 4 (Homo sapiens), sequence (P22455 22-802 limits assumed): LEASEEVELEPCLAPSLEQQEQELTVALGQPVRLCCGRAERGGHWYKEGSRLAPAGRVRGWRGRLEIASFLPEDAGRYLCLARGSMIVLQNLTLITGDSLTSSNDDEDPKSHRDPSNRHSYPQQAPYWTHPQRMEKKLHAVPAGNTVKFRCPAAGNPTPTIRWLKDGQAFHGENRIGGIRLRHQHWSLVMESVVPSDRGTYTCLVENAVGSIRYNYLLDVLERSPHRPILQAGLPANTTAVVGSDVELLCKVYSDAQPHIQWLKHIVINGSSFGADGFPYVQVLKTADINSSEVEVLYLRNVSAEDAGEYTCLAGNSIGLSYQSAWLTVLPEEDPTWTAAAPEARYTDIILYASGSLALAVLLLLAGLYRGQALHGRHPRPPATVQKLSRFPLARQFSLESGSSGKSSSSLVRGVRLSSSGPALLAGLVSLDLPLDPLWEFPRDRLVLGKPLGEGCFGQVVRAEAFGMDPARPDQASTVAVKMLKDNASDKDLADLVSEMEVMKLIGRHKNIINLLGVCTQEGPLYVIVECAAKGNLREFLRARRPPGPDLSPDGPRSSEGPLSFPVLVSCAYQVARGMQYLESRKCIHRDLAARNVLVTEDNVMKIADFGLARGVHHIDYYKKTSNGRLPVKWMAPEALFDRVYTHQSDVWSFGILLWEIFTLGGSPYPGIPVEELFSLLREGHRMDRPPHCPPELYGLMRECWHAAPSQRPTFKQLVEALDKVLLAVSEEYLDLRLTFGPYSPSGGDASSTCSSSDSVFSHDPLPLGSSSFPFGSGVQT

[3] = target: T2, Bone morphogenetic protein receptor type-2 (Homo sapiens) (UniProt Q13873); assay: Inhibition of human recombinant BMPR2 at 500 nM related to control ULK1
T2 sequence (whole entry): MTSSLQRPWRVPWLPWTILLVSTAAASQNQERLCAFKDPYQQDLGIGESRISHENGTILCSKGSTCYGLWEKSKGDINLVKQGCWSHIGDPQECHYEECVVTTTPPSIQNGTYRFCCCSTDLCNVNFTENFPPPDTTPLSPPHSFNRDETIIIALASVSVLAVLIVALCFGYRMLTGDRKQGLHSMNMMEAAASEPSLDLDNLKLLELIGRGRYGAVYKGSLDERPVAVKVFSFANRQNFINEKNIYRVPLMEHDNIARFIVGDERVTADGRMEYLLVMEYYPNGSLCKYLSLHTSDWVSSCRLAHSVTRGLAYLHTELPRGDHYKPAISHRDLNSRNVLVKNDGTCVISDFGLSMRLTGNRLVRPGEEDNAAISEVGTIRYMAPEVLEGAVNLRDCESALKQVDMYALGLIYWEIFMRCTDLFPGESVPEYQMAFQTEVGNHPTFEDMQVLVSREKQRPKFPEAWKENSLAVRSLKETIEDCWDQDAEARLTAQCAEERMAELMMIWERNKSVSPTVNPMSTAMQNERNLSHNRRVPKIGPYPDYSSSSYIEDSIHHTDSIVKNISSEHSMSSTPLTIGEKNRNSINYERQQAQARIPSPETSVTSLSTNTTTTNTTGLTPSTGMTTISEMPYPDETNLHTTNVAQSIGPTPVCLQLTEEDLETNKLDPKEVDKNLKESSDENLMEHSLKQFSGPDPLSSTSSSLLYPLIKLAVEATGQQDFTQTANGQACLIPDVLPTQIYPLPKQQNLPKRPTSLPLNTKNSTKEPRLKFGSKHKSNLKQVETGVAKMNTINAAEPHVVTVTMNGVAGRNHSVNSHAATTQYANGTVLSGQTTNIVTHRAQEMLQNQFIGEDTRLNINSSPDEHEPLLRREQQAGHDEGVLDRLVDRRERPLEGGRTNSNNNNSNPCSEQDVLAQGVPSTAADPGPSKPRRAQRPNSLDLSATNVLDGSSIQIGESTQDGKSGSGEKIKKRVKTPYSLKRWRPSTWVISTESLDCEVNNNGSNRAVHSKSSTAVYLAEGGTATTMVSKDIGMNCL

[4] = target: Dual specificity tyrosine-phosphorylation-regulated kinase 1B (Homo sapiens) (UniProt Q9Y463); assay: Inhibition of human recombinant DYRK1B at 500 nM related to control ULK1
Dual specificity tyrosine-phosphorylation-regulated kinase 1B (Homo sapiens), sequence (Q9Y463 whole entry, looked up): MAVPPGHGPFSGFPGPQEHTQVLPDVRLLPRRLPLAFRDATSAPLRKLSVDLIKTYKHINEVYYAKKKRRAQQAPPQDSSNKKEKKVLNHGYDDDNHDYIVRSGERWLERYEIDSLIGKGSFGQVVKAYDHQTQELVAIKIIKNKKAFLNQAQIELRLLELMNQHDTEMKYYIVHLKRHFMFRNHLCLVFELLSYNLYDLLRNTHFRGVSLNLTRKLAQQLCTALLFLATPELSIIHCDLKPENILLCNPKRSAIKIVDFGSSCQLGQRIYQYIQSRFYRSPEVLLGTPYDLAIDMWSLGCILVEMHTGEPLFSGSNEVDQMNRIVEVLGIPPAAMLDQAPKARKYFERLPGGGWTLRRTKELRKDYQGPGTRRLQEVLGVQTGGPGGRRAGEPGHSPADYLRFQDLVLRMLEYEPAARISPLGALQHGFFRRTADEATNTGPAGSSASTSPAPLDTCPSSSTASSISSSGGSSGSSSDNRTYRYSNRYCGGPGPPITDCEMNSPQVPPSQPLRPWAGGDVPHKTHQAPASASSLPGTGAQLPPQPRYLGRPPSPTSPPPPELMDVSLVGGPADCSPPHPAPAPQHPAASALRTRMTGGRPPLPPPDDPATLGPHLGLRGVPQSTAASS

[5] = target: T3, MAP kinase-activated protein kinase 5 (Homo sapiens) (UniProt Q8IW41); assay: Inhibition of human recombinant MAPKAPK5 at 40 nM related to control ULK1
T3 sequence (whole entry): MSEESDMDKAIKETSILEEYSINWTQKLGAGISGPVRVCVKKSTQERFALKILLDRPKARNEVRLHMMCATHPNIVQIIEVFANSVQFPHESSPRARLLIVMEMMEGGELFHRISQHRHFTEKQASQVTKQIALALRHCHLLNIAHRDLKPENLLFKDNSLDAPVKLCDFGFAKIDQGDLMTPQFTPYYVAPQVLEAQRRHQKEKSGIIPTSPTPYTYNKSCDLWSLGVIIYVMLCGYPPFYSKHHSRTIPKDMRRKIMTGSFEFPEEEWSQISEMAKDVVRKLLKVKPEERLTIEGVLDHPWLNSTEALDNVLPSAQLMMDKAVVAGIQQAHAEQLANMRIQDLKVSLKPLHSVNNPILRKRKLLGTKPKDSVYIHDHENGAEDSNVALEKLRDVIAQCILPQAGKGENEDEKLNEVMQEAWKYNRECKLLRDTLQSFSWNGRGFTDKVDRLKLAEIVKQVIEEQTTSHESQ

[6] = target: Activated CDC42 kinase 1 (Homo sapiens) (UniProt Q07912); assay: Inhibition of human recombinant ACK at 15 nM in presence of ATP by radiometric assay relative to control
Activated CDC42 kinase 1 (Homo sapiens), sequence (Q07912 whole entry, looked up): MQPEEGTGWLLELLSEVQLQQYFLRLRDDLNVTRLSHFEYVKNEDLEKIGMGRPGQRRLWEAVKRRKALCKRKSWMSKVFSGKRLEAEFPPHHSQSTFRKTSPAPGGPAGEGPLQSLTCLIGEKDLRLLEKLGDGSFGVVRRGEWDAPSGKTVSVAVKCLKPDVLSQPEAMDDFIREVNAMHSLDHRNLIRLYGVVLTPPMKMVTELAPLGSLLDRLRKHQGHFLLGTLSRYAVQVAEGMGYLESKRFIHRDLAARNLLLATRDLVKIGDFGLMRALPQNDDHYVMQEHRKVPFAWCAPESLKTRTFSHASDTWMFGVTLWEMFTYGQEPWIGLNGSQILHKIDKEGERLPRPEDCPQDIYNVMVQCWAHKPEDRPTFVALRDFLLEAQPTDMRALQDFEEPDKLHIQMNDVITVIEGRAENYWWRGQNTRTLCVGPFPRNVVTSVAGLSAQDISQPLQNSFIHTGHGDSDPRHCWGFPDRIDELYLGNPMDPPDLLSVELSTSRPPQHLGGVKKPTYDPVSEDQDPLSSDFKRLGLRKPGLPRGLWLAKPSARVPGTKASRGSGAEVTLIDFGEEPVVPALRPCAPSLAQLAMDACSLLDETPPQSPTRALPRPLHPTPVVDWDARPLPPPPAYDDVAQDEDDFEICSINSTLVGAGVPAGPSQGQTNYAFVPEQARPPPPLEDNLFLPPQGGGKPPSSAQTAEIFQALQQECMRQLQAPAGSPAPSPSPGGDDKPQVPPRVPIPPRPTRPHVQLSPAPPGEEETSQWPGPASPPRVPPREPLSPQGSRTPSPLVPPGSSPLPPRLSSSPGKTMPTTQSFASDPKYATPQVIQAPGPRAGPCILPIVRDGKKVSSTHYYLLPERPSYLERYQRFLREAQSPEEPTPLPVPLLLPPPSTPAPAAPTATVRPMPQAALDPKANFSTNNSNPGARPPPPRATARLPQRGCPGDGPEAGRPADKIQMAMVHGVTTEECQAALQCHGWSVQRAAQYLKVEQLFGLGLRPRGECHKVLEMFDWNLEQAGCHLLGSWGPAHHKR
Summary of the method: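 Panel of 327 recombinant human kinases in radiometric activity assays, each screened in duplicate at a single inhibitor concentration; percent activity remaining relative to vehicle control, percent inhibition taken as 100 minus activity remaining.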

inhibition [1]: 11%
inhibition [2]: 10%
fold change (FC) [3]: 0
fold change (FC) [4]: 0
SMILES: CNC(=O)c1ccccc1Oc1nc(Nc2cc(OC)c(OC)c(OC)c2)ncc1Br

fold change (FC) [5]: 0
SMILES: O=C(N[C@@H](C1CC1)C(F)(F)F)c1cc(-c2cnn3cc(-c4ccc(F)cc4)cnc23)cs1

inhibition [6]: 0%
SMILES: CC(C)[C@H](NC(=O)c1cc(-c2cnn3cc(-c4ccc(OCCN5CCCCC5)cc4)cnc23)cs1)C(F)(F)F
